Reference: ChEMBL document CHEMBL1124462, “Synthesis, DNA binding, and biological evaluation of synthetic precursors and novel analogues of netropsin” (J Med Chem, 1989)
≈ marks a conversion by molar mass, not a printed value.

Legend:
[1] = system: Vero; assay: Minimum cytotoxic concentration required to cause a microscopically detectable alteration of normal cell morphology and show antiviral activity in african green monkey (Vero B) cells; type: functional; conditions: Chlorocebus sabaeus
[2] = system: Raji; assay: Dose required to inhibit Human B-Lymphoblast (Raji) cell proliferation by 50%; type: functional; conditions: read-out: CD50 (the source's name)
[3] = system: HeLa; assay: Minimum inhibitory concentration required to reduce Coxsackie virus B4 induced cytopathogenicity by 50% in HeLa cells; type: functional; conditions: Homo sapiens
Procedure, shortened: (§1)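 Cell cultures (PRK, HeLa or Vero B) are infected at 100 × CCID50. Cytopathogenicity is recorded once it reaches completion in the untreated virus-infected controls. The minimum inhibitory concentration is given in μg/mL.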

[4] = system: HeLa; assay: Minimum inhibitory concentration required to reduce polio virus -1 induced cytopathogenicity by 50% in HeLa cells; type: functional; conditions: Homo sapiens
[5] = system: HeLa; assay: Minimum inhibitory concentration required to reduce vesicular stomatitis virus induced cytopathogenicity by 50% in HeLa cells; type: functional; conditions: Homo sapiens
[6] = system: HeLa; assay: Minimum cytotoxic concentration required to cause a microscopically detectable alteration of normal cell morphology and show antiviral activity in HeLa cells; type: functional; conditions: Homo sapiens
Procedure, shortened: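 HeLa cell cultures exposed to compound for the same duration as the antiviral assay, then examined microscopically. The minimum cytotoxic concentration is the lowest level causing detectable alteration of normal cell morphology. Values are in μg/mL.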

[7] = system: L1210; assay: Dose required to inhibit Murine leukemia (L1210) cell proliferation by 50%; type: functional; conditions: Mus musculus, read-out: CD50 (the source's name)
[8] = system: Human alphaherpesvirus 2; assay: Minimum inhibitory concentration required to reduce herpes simplex virus-2(G) induced cytopathogenicity by 50% in primary rabbit kidney cells (PRK); type: functional; procedure, shortened: as §1
[9] = system: Human alphaherpesvirus 1; assay: Minimum inhibitory concentration required to reduce herpes simplex virus-1 (KOS) induced cytopathogenicity by 50% in primary rabbit kidney cells(PRK); type: functional; procedure, shortened: as §1
[10] = system: Vesicular stomatitis virus; assay: (§2) Minimum inhibitory concentration required to reduce vesicular stomatitis virus induced cytopathogenicity by 50% in primary rabbit kidney cells (PRK); type: functional
[11] = organism: Oryctolagus cuniculus; assay: Minimum cytotoxic concentration required to cause a microscopically detectable alteration of normal cell morphology and show antiviral activity in primary rabbit kidney (PRK) cells; type: functional
[12] = Dose required to inhibit Human T-Lymphoblast (Molt/4F) cell proliferation by 50%; type: functional; conditions: read-out: CD50 (the source's name)
[13] = system: Sindbis virus; assay: (§3) Minimum inhibitory concentration required to reduce Sindbis virus induced cytopathogenicity by 50% in african green monkey (VeroB) cells; type: functional; procedure, shortened: as §1
[14] = system: Vero; assay: Minimum inhibitory concentration required to reduce parainfluenza virus-3 induced cytopathogenicity by 50% in african green monkey (VeroB) cells; type: functional, Human respirovirus 3; conditions: Chlorocebus sabaeus; procedure, shortened: as §1
[15] = system: Mammalian orthoreovirus 1; assay: Minimum inhibitory concentration required to reduce reovirus-1 induced cytopathogenicity by 50% in african green monkey (VeroB)cells; type: functional; procedure, shortened: as §1
[16] = system: Semliki Forest virus; assay: Minimum inhibitory concentration required to reduce semliki forest virus induced cytopathogenicity by 50% in african green monkey (VeroB) cells; type: functional; procedure, shortened: as §1
[17] = system: Vero; assay: Minimum inhibitory concentration required to reduce Coxsackie virus B4 induced cytopathogenicity by 50% in african green monkey (VeroB) cells; type: functional, Coxsackievirus B4; conditions: Chlorocebus sabaeus; procedure, shortened: as §1
[18] = system: Nucleic Acid; assay: Association constant against the polynucleotide poly (dA-dT).; type: nucleic-acid assay
Procedure, shortened: (§4)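 Competition with ethidium bromide binding at 25 °C in 0.01 M cacodylate buffer, pH 7.0, with 1.26 μM ethidium bromide and 1 μM polynucleotide. Bound ethidium is estimated from its fluorescence increase (V = 34 for poly(dA-dT), 25 for poly(dG-dC)). IC50 for 50% ethidium displacement comes from a fitted competition sigmoid. Kapp is calculated from IC50 assuming a binding size of four base pairs.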

[19] = Minimum inhibitory concentration required to reduce herpes simplex virus-2 (G) induced cytopathogenicity by 50% in primary rabbit kidney cells (PRK); type: functional; conditions: Oryctolagus cuniculus; procedure, shortened: as §1
[20] = Minimum inhibitory concentration required to reduce herpes simplex virus-1 (KOS) induced cytopathogenicity by 50% in primary rabbit kidney cells (PRK); type: functional; conditions: Oryctolagus cuniculus; procedure, shortened: as §1
[21] = system: Vero; assay: as §3; type: ADME, cell-based; conditions: Chlorocebus sabaeus, read-out: MIC; procedure, shortened: as §1
[22] = system: Nucleic Acid; assay: Association constant against polynucleotide poly (dG-dC); type: nucleic-acid assay; procedure, shortened: as §4
[23] = system: Raji; assay: Inhibition of Human B-Lymphoblast Raji cell proliferation; type: functional; conditions: read-out: CD50 (the source's name)
[24] = system: Nucleic Acid; assay: Association constant against the polynucleotide poly(dA-dT); type: nucleic-acid assay; procedure, shortened: as §4
[25] = Dose required to inhibit Murine mammary carcinoma (FM3A) cell proliferation by 50%; type: functional; conditions: Mus musculus, read-out: CD50 (the source's name)
[26] = system: Nucleic Acid; assay: Ratio of association constant of poly (dA-dT) and poly (dG-dC); type: nucleic-acid assay
Procedure, shortened: (§5)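 Kapp for poly(dA-dT) and for poly(dG-dC) is each determined by ethidium bromide competition in 0.01 M cacodylate, pH 7.0, 25 °C, with 1.26 μM ethidium and 1 μM polynucleotide. IC50 comes from a fitted competition sigmoid and is converted to Kapp assuming a four-base-pair binding size. The ratio is taken between the two polynucleotides.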

[27] = Minimum inhibitory concentration required to reduce herpes simplex virus-1 (KOS)induced cytopathogenicity by 50% in primary rabbit kidney cells (PRK); type: functional; conditions: Oryctolagus cuniculus
[28] = Minimum inhibitory concentration required to reduce herpes simplex virus-2 (G)induced cytopathogenicity by 50% in primary rabbit kidney cells (PRK); type: functional; conditions: Oryctolagus cuniculus
[29] = system: FM3A; assay: In vitro inhibition of FM3A (murine mammary carcinoma) cell proliferation.; type: functional; conditions: Mus musculus, read-out: CD50 (the source's name)
[30] = system: Nucleic Acid; assay: Ratio of association constant of poly(dA-dT) and poly(dG-dC); type: nucleic-acid assay; procedure, shortened: as §5
[31] = as §2; type: functional; conditions: Oryctolagus cuniculus

Row | SMILES | MCC [1] | CC50 [2] | MIC [3] | MIC [4] | MIC [5] | MCC [6] | CC50 [7] | MIC [8] | MIC [9] | MIC [10] | MCC [11] | CC50 [12] | MIC [13] | MIC [14] | MIC [15] | MIC [16] | MIC [17] | K app [18] | K app [22] | also measured
1 | Cn1c(C(=O)O)ccc1[N+](=O)[O-] | > 400 µg/mL | > 50 µg/mL | 70 µg/mL (≈ 411 µM) | > 400 µg/mL | > 200 µg/mL | > 400 µg/mL | > 50 µg/mL | > 400 µg/mL | > 400 µg/mL | > 400 µg/mL | >400 µg/mL | > 50 µg/mL | > 100 µg/mL | > 200 µg/mL | > 100 µg/mL | > 200 µg/mL | > 100 µg/mL | – | – | –
2 | Cn1c(C(=O)NCCC#N)ccc1[N+](=O)[O-] | > 400 µg/mL | > 50 µg/mL | > 200 µg/mL | – | – | 400 µg/mL | > 50 µg/mL | – | – | 300 µg/mL (≈ 1350 µM) | 400 µg/mL | > 50 µg/mL | – | > 100 µg/mL | > 100 µg/mL | > 100 µg/mL | > 200 µg/mL | < 100 M⁻¹ | < 100 M⁻¹ | MIC [19]: > 200 µg/mL; MIC [20]: > 200 µg/mL; IC50 [21]: > 100 µg/mL
3 | Cn1cc(NC(=O)c2cc([N+](=O)[O-])cn2C)cc1C(=O)NCCC#N | > 40 µg/mL | – | > 10 µg/mL | – | – | > 40 µg/mL | > 100 µg/mL | > 10 µg/mL | > 10 µg/mL | > 10 µg/mL | >40 µg/mL | > 100 µg/mL | > 10 µg/mL | > 10 µg/mL | > 10 µg/mL | > 10 µg/mL | > 10 µg/mL | – | < 100 M⁻¹ | CC50 [23]: > 100 µg/mL; K app [24]: < 100 M⁻¹
4 | Cn1cc(NC(=O)c2cc(NC(=O)CNC(=N)N)cn2C)cc1C(=O)NCCCNCCCCN | ≥ 200 µg/mL | > 200 µg/mL | > 200 µg/mL | – | – | > 200 µg/mL | > 200 µg/mL | – | – | – | >=400 ug ml-1 | > 200 µg/mL | > 200 µg/mL | > 200 µg/mL | > 100 µg/mL | > 200 µg/mL | > 200 µg/mL | 2e+07 M⁻¹ | 7.6e+06 M⁻¹ | CC50 [25]: > 200 µg/mL; Ratio [26]: 2.63; MIC [27]: > 200 µg/mL; MIC [28]: > 200 µg/mL
5 | Cn1cc([N+](=O)[O-])cc1C(=O)NCCC#N | > 400 µg/mL | > 50 µg/mL | 150 µg/mL (≈ 675 µM) | > 400 µg/mL | > 400 µg/mL | > 400 µg/mL | > 50 µg/mL | > 200 µg/mL | > 400 µg/mL | > 400 µg/mL | >400 µg/mL | > 50 µg/mL | > 100 µg/mL | > 400 µg/mL | > 200 µg/mL | > 100 µg/mL | > 100 µg/mL | < 100 M⁻¹ | < 100 M⁻¹ | –
6 | C[C@H](NC(=O)c1cc(NC(=O)c2cc([N+](=O)[O-])cn2C)cn1C)C(=O)N[C@@H](C)C(=O)N[C@@H](C)C(=O)OC(C)(C)C | > 400 µg/mL | > 100 µg/mL | > 200 µg/mL | > 400 µg/mL | – | > 400 µg/mL | > 100 µg/mL | > 200 µg/mL | > 100 µg/mL | > 100 µg/mL | >400 µg/mL | > 100 µg/mL | > 200 µg/mL | > 400 µg/mL | > 200 µg/mL | > 200 µg/mL | > 200 µg/mL | – | 750 M⁻¹ | CC50 [29]: > 100 µg/mL; K app [24]: < 100 M⁻¹; Ratio [30]: < 0.13
7 | Nc1ncnc2c1ccn2[C@@H]1O[C@H](CO)[C@@H](O)[C@H]1O [TUBERCIDIN] | > 0.4 µg/mL | – | 0.07 µg/mL (≈ 0.263 µM) | 0.07 µg/mL (≈ 0.263 µM) | 0.07 µg/mL (≈ 0.263 µM) | > 0.4 µg/mL | – | – | – | – | >0.4 µg/mL | – | 0.1 µg/mL (≈ 0.376 µM) | 0.07 µg/mL (≈ 0.263 µM) | 0.07 µg/mL (≈ 0.263 µM) | > 0.4 µg/mL | 0.07 µg/mL (≈ 0.263 µM) | – | – | MIC [27]: > 0.1 µg/mL; MIC [28]: > 0.1 µg/mL; MIC [31]: 0.2 µg/mL (≈ 0.751 µM)
